Publication PMC2413043 (The Journal of Experimental Medicine, 2008)
Entries after “also recorded” stand apart in the source; their conditions may differ.

Tests used:
[1] = test system: TNF-α; assay: Serum TNF-α by ELISA in LPS-treated mice; format: in vivo, mouse; conditions: TSA daily from day −2, LPS day 0, serum 2 h after LPS, n = 2 ± SD
[2] = test system: p38; assay: Phosphorylation of p38 by immunoblot in RAW cells; format: cell-based, mouse; conditions: RAW cells pretreated 30 ng/ml TSA 1 h, 100 ng/ml LPS 30 min
Method in brief: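 RAW 264.7 cells (DME, 10% FBS) pretreated with TSA 30 ng/ml for 1 h, then LPS 100 ng/ml for 30 min. Whole-cell lysates were immunoblotted with antibodies to phosphorylated and total forms of the MAPK in question.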

[3] = test system: IL-1β; assay: Serum IL-1β by ELISA in LPS-treated mice; format: in vivo, mouse; conditions: TSA daily from day −2, LPS day 0, serum 2 h after LPS, n = 2 ± SD
[4] = test system: TNF-α; assay: TNF-α in media of primary macrophages by ELISA; format: cell-based, mouse; conditions: TSA and LPS, 4 h, n = 2 ± SD
Method in brief: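 Primary peritoneal macrophages collected by PBS lavage from resting WT or MKP-1−/− mice, not thioglycolate-elicited; the mice were on a C57BL/6J background. Cells stimulated with TSA, LPS or both. After 4 h, TNF-α and IL-1β in the media were measured by ELISA; n = 2, mean ± SD.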

[5] = test system: mouse liver; assay: LPS-induced liver inflammation, histology; format: in vivo; conditions: hematoxylin and eosin
Method in brief: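 Mice received saline (control) or TSA i.p. each day from day −2, then an i.p. LPS injection on day 0. Livers were harvested 2 h or 2 d after LPS, sectioned and stained with hematoxylin and eosin to assess leukocyte infiltration, edema and necrosis.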

[6] = test system: TNF-α, IL-6, and IL-1β; assay: Inflammatory cytokine RNA levels by Northern blotting in RAW cells; format: cell-based, mouse; conditions: RAW cells treated with LPS and TSA 4 h
Method in brief: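 RAW 264.7 cells (DME, 10% FBS) treated with LPS and TSA for 4 h. Total RNA was isolated with TRIZOL and analysed by Northern blotting with probes for TNF-α, IL-1β and IL-6, with GAPDH as loading control.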

[7] = test system: p38; assay: Phospho-p38 in MEFs from MKP-1 heterozygous or KO mice; format: cell-based, mouse; conditions: LPS and TSA 30 min
Method in brief: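 Embryonic fibroblasts from MKP-1+/− or MKP-1−/− mice, grown in DME with 10% FBS, were treated with LPS and TSA for 30 min. Lysates were immunoblotted for phospho-p38 and total p38.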

[8] = test system: NOS2; assay: Liver NOS2 protein by immunoblot; format: in vivo, mouse; conditions: TSA pretreatment 4 h, LPS 16 h
Method in brief: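 Mice were pretreated with increasing amounts of TSA for 4 h, then given LPS for 16 h. Liver was harvested and its lysate immunoblotted for NOS2, with MEK1 as the loading control.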

[9] = test system: MKP-1; assay: MKP-1 acetylation in mouse liver by immunoprecipitation; format: in vivo; conditions: TSA pretreatment 4 h, LPS 16 h; IP MKP-1, blot Ac-Lys
Method in brief: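 Mice pretreated with TSA for 4 h, then given LPS for 16 h. Liver lysates were immunoprecipitated with anti-MKP-1 and immunoblotted with anti-acetyl-lysine or anti-MKP-1.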

[10] = test system: p38; assay: Phospho-p38 in primary peritoneal macrophages; format: cell-based, mouse; conditions: LPS, TSA or both
Method in brief: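 Resident (non-thioglycolate-elicited) peritoneal macrophages were collected by PBS lavage from WT and MKP-1−/− mice. Cells were stimulated with LPS, TSA or both, and lysates were immunoblotted for total and phospho-p38.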

[11] = test system: MKP-1 and p38; assay: MKP-1/p38 association by co-immunoprecipitation in RAW cells; format: cell-based, mouse; conditions: co-IP
Method in brief: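 RAW 264.7 cells were treated with LPS and/or TSA for 1 h. Lysates were immunoprecipitated with anti-p38 or anti-MKP-1, and precipitates were immunoblotted reciprocally for MKP-1 or p38. The experiment was repeated twice.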

[12] = test system: phospho-ERK1; format: cell-based; conditions: MKP-1 immunoprecipitated from RAW cells treated with LPS and TSA 4 h
Method in brief: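 RAW 264.7 cells grown in DME with 10% FBS were treated with LPS plus TSA, or with control, for 4 h. Endogenous MKP-1 was immunoprecipitated from the lysates and incubated with recombinant phospho-p38 or phospho-ERK1. Remaining phosphorylation was detected by immunoblotting with phospho-p38 or phospho-ERK antibodies. The amount of phospho-substrate added was shown as an input lane.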

[13] = test system: MKP-1-ERα and p38; assay: MKP-1-ERα/p38 interaction by co-immunoprecipitation in HeLa cells; format: cell-based; conditions: 4-HT, LPS and TSA 1 h
[14] = test system: MKP-1; assay: MKP-1 acetylation, [3H]sodium acetate labelled RAW cells; format: cell-based, mouse; conditions: [3H]sodium acetate 1 h, TSA 0.5 h, 100 ng/ml LPS 0–3 h
Method in brief: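 RAW 264.7 cells metabolically labelled with [3H]sodium acetate for 1 h, plus TSA for 0.5 h, then LPS 100 ng/ml for 0–3 h. Lysates were immunoprecipitated with anti-MKP-1 and resolved by SDS-PAGE. Acetylation was detected by autoradiography; MKP-1 was immunoblotted as loading control.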

[15] = test system: MKP-1; assay: MKP-1 expression in RAW cells by immunoblot; format: cell-based, mouse; conditions: LPS and TSA 1 h
[16] = test system: COX-2 and CXCL2; assay: COX-2 and CXCL2 expression by RT-PCR in RAW cells; format: cell-based, mouse; conditions: LPS and TSA, Fig. 1 H and Fig. S1
Method in brief: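 RAW 264.7 cells grown in DME with 10% FBS and penicillin/streptomycin. Cells exposed to LPS, TSA or both for 4 h, then assessed for COX-2 and CXCL2 expression by RT-PCR.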

[17] = test system: Elk-1; assay: Phosphorylation of Elk-1 by immunoblot in RAW cells; format: cell-based, mouse; conditions: TSA 30 ng/ml 1 h and/or LPS 100 ng/ml 30 min
Method in brief: (§1)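 RAW 264.7 cells grown in DME with 10% FBS were pretreated with TSA 30 ng/ml for 1 h, then given LPS 100 ng/ml for 30 min. Lysates were immunoblotted with phospho-specific antibodies to MAPK cascade members (phospho-MKK3/6, phospho-Elk-1).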

[18] = test system: NF-κB pathway; assay: LPS activation of the NF-κB pathway; format: cell-based; conditions: Fig. S2
[19] = test system: MKP-1 KO mice; assay: LPS-induced mortality in MKP-1 KO mice; format: in vivo, mouse; conditions: LPS 20 mg/kg; n = 5; P = 0.17 LPS vs. LPS with TSA
[20] = test system: MKK3/6; assay: Phosphorylation of MKK3/6 by immunoblot in RAW cells; format: cell-based, mouse; conditions: TSA 30 ng/ml 1 h and/or LPS 100 ng/ml 30 min
Method in brief: as §1

CC(/C=C/C(=O)NO)=C\[C@@H](C)C(=O)c1ccc(N(C)C)cc1 [TSA, trichostatin A]
decrease of serum TNF-α, MKP-1−/− mice [1]: 22%
LPS-induced phosphorylation of p38 [2]: decreases phosphorylation of p38
decrease of serum IL-1β, MKP-1−/− mice [3]: 21%
suppression of TNF-α, MKP-1−/− macrophages [4]: 27%
suppression of TNF-α, WT macrophages [4]: 87%
LPS-induced leukocyte infiltration / inflammation in liver ([5]; livers 2 h after LPS): decreases LPS-induced inflammation
LPS-induced hepatocyte edema and necrosis ([5]; livers 2 d after LPS): limits LPS-induced hepatocyte edema and necrosis
expression of IL-1β [6]: inhibits
expression of IL-6 [6]: inhibits
expression of TNF-α [6]: inhibits
phospho-p38 levels, heterozygous vs MKP-1 KO MEFs [7]: decreases phospho-p38 levels in heterozygous cells, but not in MKP-1 KO cells
NOS2 steady-state protein levels in liver [8]: decreases NOS2 steady-state protein levels in liver
acetylation of MKP-1 in liver [9]: increases acetylation of MKP-1 in vivo
phospho-p38, WT vs MKP-1−/− primary macrophages [10]: only suppresses phospho-p38 in macrophages from WT mice, not in macrophages from MKP-1^−/− mice
association between p38 and MKP-1 ([11]; LPS and TSA 1 h): increases the association between p38 and MKP-1 in cells
interaction between MKP-1 and p38, TSA alone ([11]; TSA without LPS): increases the interaction between MKP-1 and p38, even in the absence of LPS
removal of phosphate from recombinant phospho-ERK1 by MKP-1 [12]: removes more phosphate from recombinant phospho-ERK1 than MKP-1 from control cells
interaction between mutant MKP-1(K57R) and p38 ([13]; MKP-1(K57R)-ERα): not able to affect the interaction between mutant MKP-1(K57R) and p38
interaction between MKP-1(WT) and p38 ([13]; MKP-1(WT)-ERα): increases the interaction between MKP-1(WT) and p38
MKP-1 acetylation [14]: increases MKP-1 acetylation
MKP-1 expression [15]: increases the expression of MKP-1 levels
COX-2 expression [16]: slightly increases
CXCL2 expression [16]: slightly increases
phosphorylation of Elk-1 [17]: decreases phosphorylation of p38 and Elk-1
LPS activation of the NF-κB pathway [18]: does not affect LPS activation of the NF-κB pathway
LPS-triggered IκBα degradation [18]: slightly increases
LPS-triggered p65 nuclear translocation [18]: slightly increases
NF-κB transactivation of the NOS2 promoter [18]: slightly increases
κB-binding activity [18]: slightly increases
mortality after LPS, effect of TSA, MKP-1 KO mice [19]: minimal and insignificant effect on mortality; also recorded: small protective effect on MKP-1^−/− mouse mortality
phosphorylation of MKK3/6 [20]: does not affect phosphorylation of the upstream MAPKK MKK3/6
